Source: ChEMBL document CHEMBL2331535, “Discovery and Biological Profiling of Potent and Selective mTOR Inhibitor GDC-0349” (ACS Med Chem Lett, 2013)
Each block holds one molecule with its values, some of them ahead of it. Activity calls are given as the source filed them. The calls are words filed in the database; no cut-off is given here.

Assays:
[1] = tested on: A549; test: Antitumor activity against KRas mutant, LKB1 deficient human A549 cells xenografted in po dosed mouse assessed as delay in tumor growth administered qd in presence of MEK inhibitor, GDC-0973; type: functional, organism-based
[2] = tested on: A549; test: Antitumor activity against KRas mutant, LKB1 deficient human A549 cells xenografted in mouse assessed as tumor growth inhibition at 5 to 30 mg/kg, po qd; type: functional, organism-based
[3] = tested on: Mus musculus; test: Toxicity in po dosed mouse xenografted with KRas mutant, LKB1 deficient human A549 cells assessed as body weight changes administered qd in presence of MEK inhibitor, GDC-0973; type: organism-based; settings: in vivo
[4] = tested on: Plasma; test: Free plasma clearance in mouse; type: ADME, cell-free
[5] = tested on: PC-3; test: Antiproliferative activity against PTEN-null human PC3 cells; type: functional, cell-based
Outline: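 PC3 prostate cancer cells (PTEN loss, PI3K-AKT-mTOR pathway activated) used for the antiproliferation assay. Activity is expressed as EC50 in nM.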

[6] = tested on: Plasma; test: Free plasma clearance in rat; type: ADME, cell-free
[7] = biological target: Cytochrome P450 3A4 (Homo sapiens, UniProt P08684); test: Time-dependent inhibition of CYP3A4 in human liver microsome using midazolam as substrate by TDI shift assay; type: ADME, microsomes
Outline: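 CYP3A4 time-dependent inhibition shift assay in human liver microsomes with NADPH cofactor and midazolam as probe substrate. The compound was preincubated for 30 min and compared with no preincubation. A left shift of the CYP activity curve after preincubation designates the compound TDI positive.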

[8] = Dissociation constant, pKa of the compound; type: physicochemical
[9] = tested on: Homo sapiens; test: Antitumor activity against PI3K-mutant human MCF7-neo/Her2 cells xenografted in po dosed NCR nude mouse assessed as tumor growth inhibition administered once daily for 14-21 days
[10] = tested on: 786-0; test: Antitumor activity against VHL mutant human 786-0 cells xenografted in po dosed nu/nu mouse assessed as tumor growth inhibition administered qd for 14-21 days; type: functional, organism-based
[11] = tested on: Homo sapiens; test: Antitumor activity against PI3K-mutant human MCF7-neo/Her2 cells xenografted in po dosed NCR nude mouse assessed as tumor growth inhibition administered qd for 14-21 days; type: functional, organism-based
Outline: (§1)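 MCF7-neo/Her2 (PI3K-mutant) breast cancer xenografts in athymic mice. Compound given orally once daily at 10, 20, 30, 40, 50, 60, 70 and 80 mg/kg QD, with a vehicle group (0 mg/kg). Tumor growth inhibition was tracked, and body weight change was monitored up to the highest dose.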

[12] = tested on: Homo sapiens; test: Decrease in phosphorylated 4-EBP1 level in PI3K-mutant human MCF7-neo/Her2 cells xenografted in NCR nude mouse at 25 to 100 mg/kg, po; type: functional, organism-based
[13] = tested on: Homo sapiens; test: Decrease in phosphorylation of Akt at Ser473 in PI3K-mutant human MCF7-neo/Her2 cells xenografted in NCR nude mouse at 25 to 100 mg/kg, po; type: functional, organism-based
[14] = tested on: PC-3; test: Antitumor activity against PTEN-null human PC3 cells xenografted in po dosed NCR nude mouse assessed as tumor growth inhibition administered qd for 14-21 days; type: functional, organism-based
[15] = In vivo clearance in mouse; type: ADME, organism-based
[16] = tested on: Mus musculus; test: Toxicity in NCR nude mouse xenografted with human PI3K-mutant MCF7-neo/Her2 cells assessed as body weight changes up to 80 mg/kg, po qd for 14-21 days; type: organism-based; set-up: dose 80 mg/kg, route oral; settings: in vivo; outline: as §1
[17] = Antitumor activity against PI3K-mutant human MCF7-neo/Her2 cells xenografted in po dosed NCR nude mouse assessed as tumor growth inhibition at maximum tolerated dose administered qd for 14-21 days; type: functional
Outline: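 Athymic mice bearing MCF7-neo/Her2 breast tumour xenografts (PI3K-mutant) were given the drug orally once daily at 10, 20, 30, 40, 50, 60, 70 or 80 mg/kg, with a vehicle (0 mg/kg) group. Read-out was tumour growth inhibition across the dose range, with body weight change also tracked.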

Cytochrome P450 3A4, sequence (P08684 whole entry): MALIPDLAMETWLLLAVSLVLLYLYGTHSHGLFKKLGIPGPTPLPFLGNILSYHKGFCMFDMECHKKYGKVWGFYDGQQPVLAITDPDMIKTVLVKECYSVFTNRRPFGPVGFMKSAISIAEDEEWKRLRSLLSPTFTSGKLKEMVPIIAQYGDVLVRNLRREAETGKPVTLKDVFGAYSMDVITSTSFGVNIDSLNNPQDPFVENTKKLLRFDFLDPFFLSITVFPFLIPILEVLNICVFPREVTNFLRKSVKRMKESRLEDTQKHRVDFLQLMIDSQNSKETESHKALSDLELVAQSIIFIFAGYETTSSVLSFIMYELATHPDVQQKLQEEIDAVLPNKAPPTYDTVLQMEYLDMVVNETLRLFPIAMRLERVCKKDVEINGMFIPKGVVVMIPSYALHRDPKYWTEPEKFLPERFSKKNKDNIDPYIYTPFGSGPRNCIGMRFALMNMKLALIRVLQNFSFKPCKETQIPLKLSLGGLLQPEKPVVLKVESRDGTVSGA

Compound: CS(=O)(=O)N1CCN(Cc2cc3nc(-c4cccc5[nH]ncc45)nc(N4CCOCC4)c3s2)CC1 [PICTILISIB]
TGI [1]: Active | TGI [2]: Active | Activity [3]: Non-toxic

Compound: CCNC(=O)Nc1ccc(-c2nc3c(c(N4CCOC[C@@H]4C)n2)CCN(C2COC2)C3)cc1 [RG-7603]
CL free [4]: 100 mL/min/kg | pKa [8]: 5 | Activity [3]: Non-toxic | CL free [6]: 171 mL/min/kg

Compound: CCNC(=O)Nc1ccc(-c2nc3c(c(N4CCOC[C@@H]4C)n2)CCN(C2COC2)C3)cc1
TGI [9]: Active | TGI [1]: Active | TGI [10]: Active | inhibition [11]: Dose-dependent effect | TGI [2]: Active | inhibition [12]: Active | inhibition [13]: Active | TGI [14]: Active

Compound: C[C@H]1COCCN1c1nc(-c2ccc(Nc3nccc(=O)[nH]3)cc2)nc2c1CCN(c1ncccn1)C2
EC50 [5]: 25 nM | clearance [15]: 78 mL/min/kg

Compound: O=c1cccc(Nc2ccc(-c3nc4c(c(N5CCOCC5)n3)CCN(c3ncccn3)C4)cc2)[nH]1
EC50 [5]: 1300 nM

Compound: CCNC(=O)Nc1ccc(-c2nc3c(c(N4CCOC[C@@H]4C)n2)CCN(C2COC2)C3)cc1.CS(=O)(=O)O
Activity [16]: < 10% | TGI [17]: 99%

Second part, the molecule after the results:

CL free [4]: 1818 mL/min/kg | EC50 [5]: 147 nM | CL free [6]: 1538 mL/min/kg
Compound: CCNC(=O)Nc1ccc(-c2nc3c(c(N4CCOC[C@@H]4C)n2)CCN(c2ncccn2)C3)cc1

IC50 [7]: 1400 nM
Compound: CCNC(=O)Nc1ccc(-c2nc3c(c(N4CCOC[C@@H]4C)n2)CCN(c2ncc(F)cn2)C3)cc1

IC50 [7]: 3300 nM
Compound: CCNC(=O)Nc1ccc(-c2nc3c(c(N4CCOC[C@@H]4C)n2)CCN(c2ccnc(C)n2)C3)cc1

EC50 [5]: 139 nM
Compound: C[C@H]1COCCN1c1nc(-c2ccc(Nc3nn(C)c(=O)[nH]3)cc2)nc2c1CCN(c1ncccn1)C2

IC50 [7]: > 10000 nM
Compound: CCNC(=O)Nc1ccc(-c2nc3c(c(N4CCOC[C@@H]4C)n2)CCN(c2nccn2C)C3)cc1

EC50 [5]: 310 nM
Compound: CCNC(=O)Nc1ccc(-c2nc3c(c(N4CCOCC4)n2)CCN(c2ncccn2)C3)cc1

EC50 [5]: 58 nM
Compound: O=C(NCCF)Nc1ccc(-c2nc3c(c(N4CCOCC4)n2)CCN(c2ncccn2)C3)cc1

IC50 [7]: 8400 nM
Compound: CCNC(=O)Nc1ccc(-c2nc3c(c(N4CCOC[C@@H]4C)n2)CCN(c2cc(C)ncn2)C3)cc1

pKa [8]: 7.6 | IC50 [7]: > 10000 nM
Compound: CCNC(=O)Nc1ccc(-c2nc3c(c(N4CCOC[C@@H]4C)n2)CCN(C(C)C)C3)cc1

EC50 [5]: 667 nM
Compound: CCNc1c(Nc2ccc(-c3nc4c(c(N5CCOC[C@@H]5C)n3)CCN(c3ncccn3)C4)cc2)c(=O)c1=O
